Calls of active or inactive are those of the source.
How the values were obtained:
Cavia porcellus [1] = species on record: Cavia porcellus; assay: Inhibition of Na+/K+ ATPase-mediated phosphohydrolase activity in guinea pig myocardium up to 10^-4 M after 30 mins; assay type: tissue-based
Procedure, shortened: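 Crude membrane preparation from guinea pig myocardium, holding both (Na+,K+)ATPase and Mg2+-ATPase. Incubated 37 °C, 30 min; substrate consumption under 15% without drug. Activity measured as inorganic phosphate liberated per mg protein per hour. Na+,K+ component taken as total minus Mg2+-ATPase activity, the latter measured without Na+ and K+. Drug range 10^-8–10^-4 M, duplicates.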

Cavia porcellus [2] = species on record: Cavia porcellus; assay: Induction of positive inotropic activity in guinea pig atrium assessed as atrial contractility up to 10^-4 M; assay type: functional, tissue-based; settings: Cardiac atrium
Procedure, shortened: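 Left auricle from guinea pig in Krebs-Henseleit solution, 32 °C, gassed with O2 containing 5% CO2, resting tension about 1 g. Paced by rectangular pulses (10 ms, 100/min) at 20% above threshold voltage. Change in isometric contraction calculated relative to control atria.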

Structure (SMILES)	inhibition (Cavia porcellus [1])	Activity (Cavia porcellus [2])
C[C@]12CC[C@H](O)C[C@H]1CC[C@@H]1[C@@H]2CC[C@]2(C)[C@@H](/C=C/C#N)CC[C@@H]12	inactive	inactive
C[C@]12CC[C@@H](O)C[C@H]1CC[C@@H]1[C@@H]2CC[C@]2(C)[C@@H](/C=C/C#N)CC[C@@H]12	inactive	inactive
COC(=O)/C=C/[C@H]1CC[C@H]2[C@@H]3CC[C@@H]4C[C@@H](O)CC[C@]4(C)[C@H]3CC[C@]12C	inactive	inactive
COC(=O)/C=C/[C@H]1CC[C@H]2[C@@H]3CC[C@@H]4C[C@H](O)CC[C@]4(C)[C@H]3CC[C@]12C	inactive	inactive
C[C@]12CC[C@@H](O)C[C@H]1CC[C@@H]1[C@@H]2CC[C@]2(C)[C@@H](/C=C\C#N)CC[C@@H]12	inactive	inactive
C[C@]12CC[C@H]3[C@@H](CCC4=C[C@@H](O)CC[C@@]43C)[C@@H]1CC[C@@H]2/C=C\C#N	inactive	inactive
COC(=O)/C=C/[C@H]1CC[C@H]2[C@@H]3CCC4=C[C@@H](O)CC[C@]4(C)[C@H]3CC[C@]12C	inactive	inactive
C[C@]12CC[C@H](O)C[C@@H]1CC[C@@H]1[C@@H]2CC[C@]2(C)[C@@H](/C=C\C#N)CC[C@@H]12	inactive	inactive
C[C@]12CC[C@H](O)C[C@@H]1CC[C@@H]1[C@@H]2CC[C@]2(C)[C@@H](/C=C/C#N)CC[C@@H]12	inactive	inactive
C[C@]12CC[C@H](O)C[C@H]1CC[C@@H]1[C@@H]2CC[C@]2(C)[C@@H](/C=C\C#N)CC[C@@H]12	inactive	inactive
C[C@]12CC[C@H]3[C@@H](CCC4=C[C@@H](O)CC[C@@]43C)[C@@H]1CC[C@@H]2/C=C/C#N	inactive	inactive
COC(=O)/C=C/[C@H]1CC[C@H]2[C@@H]3CC[C@H]4C[C@@H](O)CC[C@]4(C)[C@H]3CC[C@]12C	inactive	inactive

— ChEMBL document CHEMBL3228034, “Cardenolide analogues. 9. Synthesis and biological activity of 17beta-carbomethoxyethylene and 17beta-cyanoethylene 14alpha-H steroids” (J Med Chem, 1979)
